Reference: ChEMBL document CHEMBL5331127, “Discovery of ARD-2051 as a Potent and Orally Efficacious Proteolysis Targeting Chimera (PROTAC) Degrader of Androgen Receptor for the Treatment of Advanced Prostate Cancer” (J Med Chem, 2023)
Activity calls are given as the source filed them.

Columns and labels:
[1] = test system: VCaP; experiment: Downregulation of KLK3 gene expression in human VCaP cells incubated for 24 hrs by qRT-PCR analysis; format: functional, cell-based; conditions: dose 0.03-30 nM
How it was run: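 LNCaP cells (RPMI 1640) or VCaP cells (DMEM Glutamax), both with 10% FBS, treated for 24 h. KLK3 mRNA measured by qRT-PCR and calculated by the comparative CT method against GAPDH and vehicle.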

[2] = target: Cytochrome P450 3A4 (Homo sapiens, UniProt P08684); experiment: Inhibition of CYP3A4 in human liver microsomes using testosterone as substrate preincubated for 5 mins followed by NADPH addition and measured after 5 mins by LC/MS analysis; format: ADME, Microsome
[3] = target: T1, Androgen receptor (Homo sapiens) (UniProt P10275); experiment: Induction of androgen receptor degradation in human VCaP cells at 1 uM after 24 hrs by Western blotting analysis relative to control; format: cell-based
T1 sequence (whole entry): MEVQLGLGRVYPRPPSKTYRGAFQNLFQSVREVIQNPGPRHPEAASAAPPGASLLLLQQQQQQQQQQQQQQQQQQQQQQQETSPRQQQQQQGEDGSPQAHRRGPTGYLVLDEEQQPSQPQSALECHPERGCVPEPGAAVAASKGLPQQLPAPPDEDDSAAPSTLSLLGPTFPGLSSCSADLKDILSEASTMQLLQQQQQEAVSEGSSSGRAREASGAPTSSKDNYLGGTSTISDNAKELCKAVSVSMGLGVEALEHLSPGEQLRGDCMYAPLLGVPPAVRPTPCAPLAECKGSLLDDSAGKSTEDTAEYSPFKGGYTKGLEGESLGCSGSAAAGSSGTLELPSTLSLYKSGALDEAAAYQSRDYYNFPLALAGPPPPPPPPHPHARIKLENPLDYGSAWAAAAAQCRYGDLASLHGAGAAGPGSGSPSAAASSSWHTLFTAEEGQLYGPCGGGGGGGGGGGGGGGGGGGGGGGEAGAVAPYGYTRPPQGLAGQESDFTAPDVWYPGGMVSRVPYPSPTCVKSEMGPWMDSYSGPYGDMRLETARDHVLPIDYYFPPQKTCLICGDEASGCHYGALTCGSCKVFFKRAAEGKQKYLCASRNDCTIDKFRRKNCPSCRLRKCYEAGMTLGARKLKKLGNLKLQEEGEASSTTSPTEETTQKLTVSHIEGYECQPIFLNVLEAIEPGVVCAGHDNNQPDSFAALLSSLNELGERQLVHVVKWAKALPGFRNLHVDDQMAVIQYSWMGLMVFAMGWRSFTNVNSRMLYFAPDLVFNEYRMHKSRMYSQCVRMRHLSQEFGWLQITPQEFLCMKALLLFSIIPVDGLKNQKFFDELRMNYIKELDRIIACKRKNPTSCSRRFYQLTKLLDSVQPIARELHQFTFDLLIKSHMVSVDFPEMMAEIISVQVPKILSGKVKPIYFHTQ
How it was run: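 VCaP cells treated for 24 h at 10, 100 or 1000 nM. AR protein measured by Western blotting.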

[4] = target: T1, Androgen receptor (Homo sapiens); experiment: Induction of androgen receptor degradation in human VCaP cells at 100 to 1000 nM incubated for 24 hrs by proteomic analysis; format: cell-based; conditions: dose 100-1000 nM
How it was run: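 VCaP cells treated for 24 h with degrader at 100 nM or 1 μM, or with ARi-12 at 10 μM. Multiplexed quantitative proteomics, normalised to DMSO, three independent replicates. Cut-off p ≤0.05 and fold change >2.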

[5] = Drug concentration in ICR mouse plasma at 10 mg/kg, po measured after 3 hrs; format: ADME, organism-based
How it was run: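 Mice given a single 10 mg/kg dose by oral gavage, 3 mice per time point. Plasma drug levels measured at 1, 3, 6 and 24 h; mean ± SD reported.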

[6] = AUC(0 to t) in Beagle dog at 3 mg/kg, po measured up to 24 hrs by LC-MS/MS analysis; format: ADME, organism-based, Canis lupus familiaris; design: time < 24 hrs, dose 3 mg/kg, route po; conditions: in vivo
How it was run: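 Male Beagle dogs dosed orally at 3 mg/kg in 90% PEG400 + 10% Cremophor.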

[7] = target: T2, Cytochrome P450 1A2 (Homo sapiens, UniProt P05177); experiment: Inhibition of CYP1A2 in human liver microsomes preincubated for 5 mins followed by NADPH addition and measured after 10 mins by LC/MS analysis; format: ADME, Microsome
T2 sequence (P05177 whole entry): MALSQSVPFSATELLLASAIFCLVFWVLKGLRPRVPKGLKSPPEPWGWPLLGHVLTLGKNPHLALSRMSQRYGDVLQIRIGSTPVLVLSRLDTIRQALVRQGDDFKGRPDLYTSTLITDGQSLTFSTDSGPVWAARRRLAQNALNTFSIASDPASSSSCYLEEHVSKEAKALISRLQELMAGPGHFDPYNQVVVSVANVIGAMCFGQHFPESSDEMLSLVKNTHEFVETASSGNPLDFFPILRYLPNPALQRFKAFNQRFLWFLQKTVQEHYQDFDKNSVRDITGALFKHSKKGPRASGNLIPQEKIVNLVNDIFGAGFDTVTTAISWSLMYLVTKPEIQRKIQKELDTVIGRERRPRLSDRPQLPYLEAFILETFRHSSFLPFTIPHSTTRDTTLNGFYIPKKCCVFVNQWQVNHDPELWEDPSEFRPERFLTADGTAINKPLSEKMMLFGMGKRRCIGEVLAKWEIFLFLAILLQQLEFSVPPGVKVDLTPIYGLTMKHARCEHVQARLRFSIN
How it was run: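 Human liver microsomes (0.2 mg/mL stock) in 0.1 M potassium phosphate pH 7.4, prewarmed 5 min at 37 °C with test compound. Phenacetin as substrate; reaction started with NADPH (8 mM stock) and run 10 min, in duplicate. α-Naphthoflavone as reference inhibitor; LC/MS read-out.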

[8] = Metabolic stability in human plasma assessed as half life at 1 uM measured upto 120 mins by LC-MS/MS analysis; format: ADME, cell-free; conditions: 2 h
How it was run: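 Compound at 1 μM final in pre-warmed plasma of each species, 37 °C for up to 2 h. ACN/IS quench at 0, 5, 15, 30, 60 and 120 min; LC/MS. Procaine as reference (benfluorex for rat). t1/2 = 0.693/slope of ln(fraction remaining) versus time.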

[9] = test system: LNCaP; experiment: Induction of androgen receptor degradation in human LNCaP cells at 100 nM pretreated with thalidomide for 2 hrs followed by compound addition and 3 hrs by Western blot analysis; format: functional, cell-based; conditions: time 5.0 hrs
How it was run: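 LNCaP or VCaP cells pretreated 2 h with DMSO, ARi-12 (10 μM), thalidomide (10 μM), MG-132 (3 μM) or MLN4924 (0.5 μM), then given degrader at 100 nM for 3 h. AR measured by Western blot with GAPDH as loading control.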

[10] = target: Androgen receptor (Homo sapiens) (UniProt P10275); experiment: In vivo induction of androgen receptor degradation in human VCaP cells xenografted in CB17 SCID mouse assessed as reduction in AR protein level at 12.5 mg/kg, po measured after 24 hrs by Western blotting analysis; design: scale not given: the % may be the effect or the level left

Cytochrome P450 3A4, sequence (P08684 whole entry): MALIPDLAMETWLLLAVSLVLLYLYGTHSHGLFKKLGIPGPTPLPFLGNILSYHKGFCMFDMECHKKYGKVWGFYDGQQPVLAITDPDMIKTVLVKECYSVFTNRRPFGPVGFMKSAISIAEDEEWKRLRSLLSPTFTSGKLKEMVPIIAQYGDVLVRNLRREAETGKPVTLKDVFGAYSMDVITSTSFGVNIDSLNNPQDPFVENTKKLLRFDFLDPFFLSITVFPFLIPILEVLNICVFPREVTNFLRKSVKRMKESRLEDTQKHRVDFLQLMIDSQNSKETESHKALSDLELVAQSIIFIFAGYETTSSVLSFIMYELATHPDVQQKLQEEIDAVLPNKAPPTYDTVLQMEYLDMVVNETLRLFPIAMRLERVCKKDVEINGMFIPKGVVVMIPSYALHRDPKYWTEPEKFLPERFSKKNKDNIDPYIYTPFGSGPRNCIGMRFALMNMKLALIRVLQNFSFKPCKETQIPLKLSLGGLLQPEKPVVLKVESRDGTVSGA

Which results are given for `C[C@H]1CC2(CCN(c3ccc(C(=O)N4CCN(C5CN(c6ccc7c(c6)C(=O)N(C6CCC(=O)NC6=O)C7=O)C5)CC4)cc3)CC2)CN1c1ccc(C#N)c(Cl)c1` (stereo not given in full)?
Activity [1]: Dose-Dependent Effect; IC50 [2]: > 10 µM; Activity [3]: > 95%; Activity [4]: 82%; concentration at 3 h [5]: 664 ng/mL; AUCt [6]: 4460 ng·h/mL; IC50 [7]: > 10 µM; t1/2 [8]: > 2 h; Activity [9]: inactive; Activity [10]: > 95%
